Data: ChEMBL document CHEMBL1649231, “In vitro activities of panduratin A against clinical Staphylococcus strains” (2009)
≈ marks a conversion by molar mass, not a printed value.

How the values were obtained:
Assay type in all cases: functional
Staphylococcus hominis [1] = experiment: Antimicrobial activity against methicillin-susceptible coagulase-negative Staphylococcus hominis after 24 hrs by broth microdilution method
In short: (§1)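 Clinical isolates came from blood, body fluids, genital secretions, pus or sputum, identified conventionally or by Vitek. MICs were run by CLSI M7-A6 broth microdilution in Mueller-Hinton broth with 5 × 10^5 CFU/ml inoculum. Agents were twofold serially diluted, starting from 10% DMSO. Drug-free and uninoculated controls were included. Plates were incubated aerobically at 37°C for 24 h; MIC is the lowest concentration giving no visible growth.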

Staphylococcus simulans [2] = experiment: Bactericidal activity against methicillin-susceptible coagulase-negative Staphylococcus simulans after 24 hrs by plate counting method
In short: (§2)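 Clinical staphylococcal isolates from patient body fluids, blood, genital secretions, pus or sputum; species by conventional methods or Vitek. Twofold dilutions in Mueller-Hinton broth, inoculum 5 × 10^5 CFU/ml, 37°C aerobic 24 h (CLSI M7-A6 microdilution). About 100 μl from each well without visible growth spread on MHA; 37°C 24 h. MBC = lowest concentration giving no growth on agar.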

Mammaliicoccus sciuri [3] = experiment: Bactericidal activity against methicillin-susceptible coagulase-negative Staphylococcus sciuri after 24 hrs by plate counting method; in short: as §2
[4] = test system: Staphylococcus haemolyticus; experiment: Bactericidal activity against methicillin-susceptible coagulase-negative Staphylococcus haemolyticus after 24 hrs by plate counting method; in short: as §2
Mammaliicoccus sciuri [5] = experiment: Antimicrobial activity against methicillin-resistant coagulase-negative Staphylococcus sciuri after 24 hrs by broth microdilution method; in short: as §1
[6] = test system: Staphylococcus haemolyticus; experiment: Antimicrobial activity against methicillin-susceptible coagulase-negative Staphylococcus haemolyticus after 24 hrs by broth microdilution method; in short: as §1
Staphylococcus aureus [7] = experiment: Bactericidal activity against methicillin-susceptible Staphylococcus aureus after 24 hrs by plate counting method; in short: as §2
Staphylococcus hominis [8] = experiment: Bactericidal activity against methicillin-susceptible coagulase-negative Staphylococcus hominis after 24 hrs by plate counting method; in short: as §2
Mammaliicoccus sciuri [9] = experiment: Antimicrobial activity against methicillin-susceptible coagulase-negative Staphylococcus sciuri after 24 hrs by broth microdilution method; in short: as §1
Staphylococcus aureus [10] = experiment: Antimicrobial activity against methicillin-susceptible Staphylococcus aureus after 24 hrs by broth microdilution method; in short: as §1
Staphylococcus hominis [11] = experiment: Bactericidal activity against methicillin-resistant coagulase-negative Staphylococcus hominis after 24 hrs by plate counting method; conditions: Staphylococcus hominis, 24 h
[12] = test system: Staphylococcus haemolyticus; experiment: Bactericidal activity against methicillin-resistant coagulase-negative Staphylococcus haemolyticus after 24 hrs by plate counting method; conditions: Staphylococcus haemolyticus, 24 h
Staphylococcus simulans [13] = experiment: Bactericidal activity against methicillin-resistant coagulase-negative Staphylococcus simulans after 24 hrs by plate counting method; conditions: Staphylococcus simulans, 24 h; in short: as §2
Mammaliicoccus sciuri [14] = experiment: Bactericidal activity against methicillin-resistant coagulase-negative Staphylococcus sciuri after 24 hrs by plate counting method; conditions: Mammaliicoccus sciuri, 24 h; in short: as §2
[15] = test system: Staphylococcus epidermidis; experiment: Antimicrobial activity against methicillin-susceptible coagulase-negative Staphylococcus epidermidis after 24 hrs by broth microdilution method; in short: as §1
Staphylococcus aureus [16] = experiment: Antimicrobial activity against methicillin-resistant Staphylococcus aureus after 24 hrs by broth microdilution method; in short: as §1
Staphylococcus simulans [17] = experiment: Antimicrobial activity against methicillin-susceptible coagulase-negative Staphylococcus simulans after 24 hrs by broth microdilution method; in short: as §1
Staphylococcus simulans [18] = experiment: Antimicrobial activity against methicillin-resistant coagulase-negative Staphylococcus simulans after 24 hrs by broth microdilution method; in short: as §1
[19] = test system: Staphylococcus haemolyticus; experiment: Antimicrobial activity against methicillin-resistant coagulase-negative Staphylococcus haemolyticus after 24 hrs by broth microdilution method; in short: as §1
Staphylococcus aureus [20] = experiment: Bactericidal activity against methicillin-resistant Staphylococcus aureus after 24 hrs by plate counting method
[21] = test system: Staphylococcus epidermidis; experiment: Antimicrobial activity against methicillin-resistant coagulase-negative Staphylococcus epidermidis after 24 hrs by broth microdilution method; in short: as §1
[22] = test system: Staphylococcus epidermidis; experiment: Bactericidal activity against methicillin-susceptible coagulase-negative Staphylococcus epidermidis after 24 hrs by plate counting method; in short: as §2
Staphylococcus hominis [23] = experiment: Antimicrobial activity against methicillin-resistant coagulase-negative Staphylococcus hominis after 24 hrs by broth microdilution method; in short: as §1
[24] = test system: Staphylococcus epidermidis; experiment: Bactericidal activity against methicillin-resistant coagulase-negative Staphylococcus epidermidis after 24 hrs by plate counting method; conditions: Staphylococcus epidermidis, 24 h

Cc1ccc(C(C)C)c(O)c1 [THYMOL]
MIC50 (Staphylococcus hominis [1]): 64 µg/mL (≈ 426 µM)
MIC90 (Staphylococcus hominis [1]): 64 µg/mL (≈ 426 µM)
MBC50 (Staphylococcus simulans [2]): 256 µg/mL (≈ 1700 µM)
MBC90 (Staphylococcus simulans [2]): 512 µg/mL (≈ 3410 µM)
MBC (Staphylococcus simulans [2]; Staphylococcus simulans, 24 h): 64 µg/mL (≈ 426 µM)
MBC50 (Mammaliicoccus sciuri [3]): 256 µg/mL (≈ 1700 µM)
MBC90 (Mammaliicoccus sciuri [3]): 512 µg/mL (≈ 3410 µM)
MBC (Mammaliicoccus sciuri [3]; Mammaliicoccus sciuri, 24 h): 64 µg/mL (≈ 426 µM)
MBC50 [4]: 256 µg/mL (≈ 1700 µM)
MBC90 [4]: 512 µg/mL (≈ 3410 µM)
MBC ([4]; Staphylococcus haemolyticus, 24 h): 64 µg/mL (≈ 426 µM)
MIC50 (Mammaliicoccus sciuri [5]): 64 µg/mL (≈ 426 µM)
MIC90 (Mammaliicoccus sciuri [5]): 128 µg/mL (≈ 852 µM)
MIC50 [6]: 64 µg/mL (≈ 426 µM)
MIC90 [6]: 64 µg/mL (≈ 426 µM)
MBC50 (Staphylococcus aureus [7]): 256 µg/mL (≈ 1700 µM)
MBC90 (Staphylococcus aureus [7]): 512 µg/mL (≈ 3410 µM)
MBC (Staphylococcus aureus [7]; Staphylococcus aureus, 24 h): 128 µg/mL (≈ 852 µM)
MBC50 (Staphylococcus hominis [8]): 256 µg/mL (≈ 1700 µM)
MBC90 (Staphylococcus hominis [8]): 512 µg/mL (≈ 3410 µM)
MBC (Staphylococcus hominis [8]; Staphylococcus hominis, 24 h): 64 µg/mL (≈ 426 µM)
MIC50 (Mammaliicoccus sciuri [9]): 64 µg/mL (≈ 426 µM)
MIC90 (Mammaliicoccus sciuri [9]): 64 µg/mL (≈ 426 µM)
MIC50 (Staphylococcus aureus [10]): 128 µg/mL (≈ 852 µM)
MIC90 (Staphylococcus aureus [10]): 128 µg/mL (≈ 852 µM)
MBC (Staphylococcus hominis [11]): 64 µg/mL (≈ 426 µM)
MBC [12]: 64 µg/mL (≈ 426 µM)
MBC (Staphylococcus simulans [13]): 64 µg/mL (≈ 426 µM)
MBC (Mammaliicoccus sciuri [14]): 64 µg/mL (≈ 426 µM)
MIC50 [15]: 64 µg/mL (≈ 426 µM)
MIC90 [15]: 64 µg/mL (≈ 426 µM)
MIC50 (Staphylococcus aureus [16]): 128 µg/mL (≈ 852 µM)
MIC90 (Staphylococcus aureus [16]): 128 µg/mL (≈ 852 µM)
MIC50 (Staphylococcus simulans [17]): 64 µg/mL (≈ 426 µM)
MIC90 (Staphylococcus simulans [17]): 64 µg/mL (≈ 426 µM)
MIC50 (Staphylococcus simulans [18]): 64 µg/mL (≈ 426 µM)
MIC90 (Staphylococcus simulans [18]): 128 µg/mL (≈ 852 µM)
MIC50 [19]: 64 µg/mL (≈ 426 µM)
MIC90 [19]: 128 µg/mL (≈ 852 µM)
MBC50 (Staphylococcus aureus [20]): 512 µg/mL (≈ 3410 µM)
MBC (Staphylococcus aureus [20]; Staphylococcus aureus, 24 h): 256 µg/mL (≈ 1700 µM)
MIC50 [21]: 64 µg/mL (≈ 426 µM)
MIC90 [21]: 128 µg/mL (≈ 852 µM)
MBC50 [22]: 256 µg/mL (≈ 1700 µM)
MBC90 [22]: 512 µg/mL (≈ 3410 µM)
MBC ([22]; Staphylococcus epidermidis, 24 h): 64 µg/mL (≈ 426 µM)
MIC50 (Staphylococcus hominis [23]): 64 µg/mL (≈ 426 µM)
MIC90 (Staphylococcus hominis [23]): 128 µg/mL (≈ 852 µM)
MBC [24]: 64 µg/mL (≈ 426 µM)
